Sampled rows, rich in hits. Any-hit rate of the full collection: about 3.7%.
KCNK3 block = human KCNK3 channel inhibition, primary screen | O14649 | B-score at 10 µM | CHO-KCNK3 thallium flux, FluxOR fluorescence; active compounds read low | AID 602410 | hit rate 0.84% among 340,000;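 active = B-score under library mean minus 4 SD, starting fluorescence ratio at most library mean plus 5 SD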;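 also: more negative B-score means stronger inhibition of thallium flux through KCNK3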
hERG rescue = hERG (human) protection from proarrhythmic block. hit rate 0.51% among 310,000. activation (rescue from dofetilide block), less the hit threshold, % at 10 µM. AID 1511. CHO-hERG, FluxOR thallium flux, dofetilide IC70 present;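 active = activation above the mean of controls blocked by dofetilide plus 5 SD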;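 also: thallium influx through hERG after potassium depolarization seen as dye fluorescence rise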
Target sequence (Q12809 whole entry, looked up): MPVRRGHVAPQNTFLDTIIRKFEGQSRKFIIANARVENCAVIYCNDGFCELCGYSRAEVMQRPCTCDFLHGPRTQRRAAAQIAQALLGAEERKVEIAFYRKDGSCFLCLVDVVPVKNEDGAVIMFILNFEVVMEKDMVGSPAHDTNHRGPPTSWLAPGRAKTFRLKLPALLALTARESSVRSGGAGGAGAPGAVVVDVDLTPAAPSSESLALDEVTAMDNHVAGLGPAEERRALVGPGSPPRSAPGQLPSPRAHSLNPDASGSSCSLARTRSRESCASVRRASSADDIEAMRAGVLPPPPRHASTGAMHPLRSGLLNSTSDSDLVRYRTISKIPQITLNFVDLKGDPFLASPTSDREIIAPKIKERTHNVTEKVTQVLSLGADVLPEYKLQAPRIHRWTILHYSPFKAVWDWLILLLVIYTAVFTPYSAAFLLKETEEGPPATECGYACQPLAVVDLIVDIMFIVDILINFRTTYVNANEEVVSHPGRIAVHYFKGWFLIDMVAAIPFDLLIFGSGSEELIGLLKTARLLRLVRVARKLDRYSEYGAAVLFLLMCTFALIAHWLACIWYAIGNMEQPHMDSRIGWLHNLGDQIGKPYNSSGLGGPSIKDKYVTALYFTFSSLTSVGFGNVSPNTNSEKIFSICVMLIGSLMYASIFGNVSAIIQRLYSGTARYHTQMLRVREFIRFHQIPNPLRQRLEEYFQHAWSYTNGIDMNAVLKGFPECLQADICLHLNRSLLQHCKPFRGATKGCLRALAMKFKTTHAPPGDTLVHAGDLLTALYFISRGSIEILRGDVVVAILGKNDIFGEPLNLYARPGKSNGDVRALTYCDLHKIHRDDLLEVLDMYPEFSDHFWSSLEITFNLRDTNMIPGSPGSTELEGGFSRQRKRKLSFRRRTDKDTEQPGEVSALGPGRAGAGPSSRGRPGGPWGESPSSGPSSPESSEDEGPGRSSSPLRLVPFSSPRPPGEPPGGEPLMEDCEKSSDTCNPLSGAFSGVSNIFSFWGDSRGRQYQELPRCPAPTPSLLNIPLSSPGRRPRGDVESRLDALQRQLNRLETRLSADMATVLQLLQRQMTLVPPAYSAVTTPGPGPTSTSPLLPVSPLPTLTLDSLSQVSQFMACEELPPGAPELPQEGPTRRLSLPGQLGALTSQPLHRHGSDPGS
Kir21 block = inhibitors of mouse Kir2.1 inward-rectifier potassium channel; B-score at 10 µM; hit rate 0.85% among 310,000; HEK293-Kir2.1, FluxOR thallium flux fluorescence; active compounds read low; P35561; AID 1672;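 active = fluorescence ratio B-score at or below minus 3 SD of library scores, with starting-brightness B-score within 2 SD, cut at about -4.2 in these data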;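 also: channel flux triggered by added potassium and thallium sulfate stimulus; B-score of peak minus minimum fluorescence over baseline after thallium stimulus; more negative B-score means stronger Kir2.1 block with less thallium influx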
KCNK9 inh = inhibitors of human KCNK9 two-pore domain potassium channel. Q9NPC2. hit rate 1.2% among 310,000. B-score at 10 µM. HEK293 KCNK9, FluxOR thallium flux fluorescence; active compounds read low;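 active = ratio B-score over 3 SD below the library mean, with starting fluorescence within 5 SD of its mean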;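 also: negative B-score means less thallium flux so channel inhibition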
KCNQ1 pot = potentiates or activates the human KCNQ1 potassium channel; P51787; AID 2648; B-score at 10 µM; hit rate 0.35% among 310,000; CHO-K1 KCNQ1, thallium flux FluxOR fluorescence; active compounds read high;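 active = fluorescence ratio B-score, a plate-corrected score, at least three library SD, with initial intensity B-score within 5 SD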
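Schedule – 37 °C overnight plating, 90-min dark dye load, 20-min compound pretreatment · System – stable KCNQ1 CHO-K1 line · Probe or stimulus – thallium- and potassium-containing depolarizing buffer · Measured by – kinetic FluxOR fluorescence, 10 s baseline plus 110 s post-stimulus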
KCNQ1 block = inhibitors of human KCNQ1 potassium channel. P51787. B-score at 10 µM. AID 2642. hit rate 1.3% among 310,000. CHO-K1 KCNQ1, FluxOR thallium flux fluorescence; active compounds read high;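 active = compounds whose thallium flux B-score, printed positive for inhibition, exceeds three library SD while starting fluorescence stays within three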;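 also: channel opened by potassium depolarization with thallium stimulus after 20 min compound exposure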
Of the large screens only hits and unclear results are named; the others gave an inactive call; ! = a repeat was not active.

O=C(NCc1ccccc1C(F)(F)F)C1CC(c2cc(C(F)(F)F)cc(C(F)(F)F)c2)=NO1 (centres undefined)	KCNQ1 block 6
CCCNC(=O)c1nnsc1S(=O)(=O)c1ccc(Cl)cc1	KCNK3 block -9.13 (no result: hERG rescue, Kir21 block, KCNK9 inh, KCNQ1 pot, KCNQ1 block)
Cc1ccc(C(=O)Nc2ccccc2C(=O)O)cc1S(=O)(=O)NCc1ccccc1	none
Cc1cccc(C)c1NC(=S)NC(=O)c1ccc(Br)o1	hERG rescue 25, KCNQ1 pot 27
CCOC(=O)c1ccccc1NC(=O)CSc1nnc(COc2ccccc2)n1CC	Kir21 block -6.2
CC(=O)Nc1c(Cl)cc(Cl)c2c1Cc1cc(Cl)ccc1-2	none (no result: hERG rescue, Kir21 block, KCNK9 inh, KCNQ1 pot, KCNQ1 block)
CSCCOC(=O)C1=C(C)NC(=O)CC1c1ccccc1Cl (centres undefined)	Kir21 block -5.53
OCCCc1nc2n(n1)C(c1ccccc1Cl)C=C(c1cccs1)N2 (centres undefined)	KCNK3 block -10.2
COc1cccc(C(=O)C2CCCN(Cc3ccc(OC)c(Cn4cncn4)c3)C2)c1 (centres undefined)	none
COC(=O)c1ccc(-c2csc(NC(=O)C3=COCCO3)n2)cc1	none
COc1cc(OC)cc(C(=O)NC(=S)N2CCCCCC2)c1	hERG rescue 10
CC(=O)c1ccc(NC(=O)N2CCCC(C(=O)c3ccc4c(c3)OCO4)C2)cc1 (centres undefined)	none
COC(=O)C1=C(C)N(C)C(=S)N(C)C1c1cccc(Br)c1 (centres undefined)	Kir21 block -5.02
N#Cc1c(N)nc(SCC(=O)C23CC4CC(CC(C4)C2)C3)c(C#N)c1-c1ccc(Cl)cc1	none
O=C(CSc1nnc2scc(-c3ccccc3)n12)c1ccc2c(c1)OCCO2	none
O=C(OCC(=O)N1CCOCC1)c1ccc(Br)cc1	none
CCCNC(=O)c1nnsc1S(=O)c1ccc(Cl)cc1 (centres undefined)	Kir21 block -6.12
O=C(Nc1ccc(Cl)cc1)Nn1cnnc1	hERG rescue 5.7
CCC(=O)N1CCCc2cc(S(=O)(=O)CCC(=O)Nc3ccccc3C)ccc21	none
COc1ccc(CN2C(=O)[C@@H]3Cc4c([nH]c5ccccc45)C(C)(C)N3C2=O)cc1	none
CCN1CCN(c2cc(C(C)C)nc3c(-c4ccccc4)c(C)nn23)CC1	Kir21 block -8.1
CCCN1C(=O)C(=O)c2cc(Cl)ccc21	none (no result: hERG rescue, Kir21 block, KCNK9 inh, KCNQ1 pot, KCNQ1 block)
COc1ccc(NC(=O)Nc2cccc([N+](=O)[O-])c2)cc1Cl	none
Cc1ccc(S(=O)(=O)N2CCOCC2)cc1NC(=O)COC(=O)CCOc1ccc(C(C)(C)C)cc1	KCNQ1 block 8
COc1ccc(S(=O)(=O)N2CCOCC2)cc1NC(=O)CCc1nc2ccccc2c(=O)[nH]1	none
COc1cc(NC(=O)c2csc(-c3ccncc3)n2)cc(C(=O)Nc2cccc(C(F)(F)F)c2)c1	KCNQ1 block 11
O=C(NC1CCCCC1)C(c1cccs1)N(C(=O)Cc1c[nH]c2ccccc12)c1ccc(F)cc1 (centres undefined)	none
CCOC(=O)c1nn(-c2ccccc2)c(=O)cc1OCC(=O)Nc1ccccc1OCC	none
CCC(C)[C@H]1COCCS(=O)(=O)N1Cc1ccc(Cl)cc1Cl (some centres undefined)	none
CN(C)C(=O)CCc1ccc2c3c([nH]c2c1)[C@]1(C)[C@@H](C(=O)N2CCOCC2)C[C@H](CC(=O)NCCC2=CCCCC2)C(=O)N1CC3	none (no result: hERG rescue, Kir21 block, KCNK9 inh, KCNQ1 pot, KCNQ1 block)
CNc1nc(C)cc(C)c1S(=O)(=O)c1ccc(C)cc1	Kir21 block -5.8
CCCCC(C(=O)NC1CCCC1)N(Cc1ccccc1)C(=O)c1snc(C(N)=O)c1N (centres undefined)	KCNQ1 block 10
CCc1cc2c(=O)c(-c3ccc4c(c3)OCCO4)coc2cc1OS(C)(=O)=O	KCNQ1 block 6
CC(=O)NC(Cc1ccccc1F)C(=O)NC1CCN(C(=O)NCc2ccccc2)CC1 (centres undefined)	none
O=[N+]([O-])c1ccc(F)cc1OCc1cccc(S(=O)(=O)N2CCOCC2)c1	none
Cc1cc(C)cc(NC(=O)CN2CCC(NC(=O)c3ccccc3F)CC2)c1	none
O=C(NCCCN1CCOCC1)c1cn(-c2ccccc2)nc1-c1cccs1	Kir21 block -4.49
CCOc1cccc(Oc2ccc(C(F)(F)F)cn2)c1	KCNK9 inh -7.88
Cc1cc(NC(=O)c2ccc(Cn3nc(C)c(Br)c3C)o2)no1	none
CSc1nnc(N2C(=O)C(O)=C(C(=O)c3ccco3)C2c2cccc(Cl)c2)s1 (centres undefined)	KCNQ1 block 9
CC1=C(C#N)C(=O)N(C2CCS(=O)(=O)C2)C(=O)/C1=C\c1ccc(C)o1 (centres undefined)	KCNK9 inh -6.9, KCNQ1 block 7 (no result: KCNK3 block)
O=[N+]([O-])c1cccc(N(CC2CO2)S(=O)(=O)c2ccccc2)c1 (centres undefined)	Kir21 block -4.71
Cc1ccccc1C(=O)NNC(=O)C(=O)Nc1cccc(Cl)c1C	hERG rescue 12.9, KCNQ1 pot 47
Cc1ccc2[nH]c(C(=O)N/N=C/c3ccccc3O)c(C)c2c1	none
COc1ccc2[nH]c3c(N4CCN(Cc5ccc6c(c5)OCO6)CC4)ncnc3c2c1	none
Cc1ccc(S(=O)(=O)N2CCOCC2)cc1NC(=O)COc1cccc(Oc2ccccc2)c1	KCNQ1 block 6
CN(c1ccc(C(=O)Nc2cccc(O)c2)cc1)S(=O)(=O)c1ccccc1	Kir21 block -4.8
CC1CCN(C(=S)NC(=O)c2cccc([N+](=O)[O-])c2)CC1	hERG rescue 13, KCNQ1 pot 9
CCCc1cc2c(cc1NC(=O)c1ccc(C(C)(C)C)cc1)OCO2	KCNK9 inh -7.75
CC(C)CC(=O)Nc1ccc(C(=O)NNC(=S)NC(=O)C2CCCCC2)cc1	KCNQ1 block 7
Cc1ccc(S(=O)(=O)/N=C2/NC(=O)/C(=C/c3cc([N+](=O)[O-])ccc3O)S2)cc1	none
Cc1ccc(-c2nc(=S)c3c(n2Cc2ccco2)CCCC3)cc1	none (no result: hERG rescue, Kir21 block, KCNK9 inh, KCNQ1 pot, KCNQ1 block)
Cc1ccc(S(=O)(=O)N2CCOCC2)cc1N/N=C(\C#N)c1nc2ccccc2[nH]1	KCNQ1 block 6
Cc1ccc(S(=O)(=O)N2CCN(C(=O)CN3CCOCC3)C2c2ccccc2)cc1 (centres undefined)	none
O=C(COC(=O)/C=C/c1ccc(OC(F)F)cc1)Nc1cccc(S(=O)(=O)N2CCOCC2)c1	none (no result: hERG rescue, Kir21 block, KCNK9 inh, KCNQ1 pot, KCNQ1 block)
CC1CN(c2ccc([N+](=O)[O-])c(NCCOc3ccccc3)c2)CCN1 (centres undefined)	Kir21 block -5.13
CCOC(=O)C1=CNS(=O)(=O)NC1c1ccc(C)cc1 (centres undefined)	none (no result: hERG rescue, Kir21 block, KCNK9 inh, KCNQ1 pot, KCNQ1 block)
O=C(NC(=S)Nc1ccccc1N1CCOCC1)c1ccco1	none
O=c1c(Cc2ccc(Cl)cc2Cl)c(O)ccn1Cc1ccncc1	none
CC(NC(=O)C(=O)c1cn(CC(=O)N2CCOCC2)c2ccccc12)c1ccccc1 (centres undefined)	none
O=C(c1cccc(Cl)c1)N1CCN(CCCc2ccccc2)CC1	none
Cc1ccc(C(=O)CC(=O)COc2ccc(Cl)cc2)cc1	KCNQ1 pot 17
CSCCC(NC(=O)c1ccccc1Cl)C(=O)N1CCN(C(c2ccccc2)c2ccccc2)CC1 (centres undefined)	Kir21 block -4.7
Cc1cc(C(=O)OC(C(=O)Nc2cccc(C(F)(F)F)c2)c2ccccc2)c(C)o1 (centres undefined)	KCNQ1 block 9
O=C(Nc1cccc2ccccc12)N(CCO)C1CCS(=O)(=O)C1 (centres undefined)	none
Cc1c(C(=O)NC2CCCC2)oc2ccccc12	none (no result: hERG rescue, Kir21 block, KCNK9 inh, KCNQ1 pot, KCNQ1 block)

Bioassay records from PubChem BioAssay.
